“Also recorded” adds a separate entry of the source. Where two headings read alike, the source gives them in different places. Each block holds one compound with its values, some of them ahead of it.
How the values were obtained:
α-glucosidase [1] = biological target: T1, α-glucosidase (Saccharomyces cerevisiae, UniProt P53341); settings: reported in the literature; cited from earlier work
[2] = biological target: α-glucosidase (Saccharomyces cerevisiae, EC 3.2.1.20) (Saccharomyces cerevisiae, UniProt P53341); assay: Assay of α-glucosidase inhibitory activity; format: biochemical; settings: for inhibitory effect on α-glucosidase (in words): 1-deoxynojirimycin as control
α-glucosidase [3] = biological target: T1, α-glucosidase; assay: Inhibitory kinetic analysis; format: biochemical
α-glucosidase [4] = biological target: T1, α-glucosidase; assay: Fluorescence quenching and UV-Vis absorption spectra of α-glucosidase; format: binding; settings: Stern–Volmer analysis and UV-Vis absorption spectra at 298 K
Summary of the method: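 Tryptophan fluorescence was excited at 280 nm and emission recorded at 300–500 nm. Test compound (0–8.0 × 10−5 mol L−1) was added to α-glucosidase (1 U mL−1) and incubated 30 s at 298 K before reading. Data were fitted to the Stern–Volmer equation F0/F = 1 + Kqτ0[Q], with τ0 = 6.2 ns. The same method was run at 273, 298 and 310 K for thermodynamic parameters. UV-Vis spectra (200–600 nm) were taken of enzyme (1.0 × 10−5 mol L−1) with compound at 0–9.0 × 10−5 mol L−1.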

α-glucosidase (Saccharomyces cerevisiae, EC 3.2.1.20), sequence (P53341 whole entry): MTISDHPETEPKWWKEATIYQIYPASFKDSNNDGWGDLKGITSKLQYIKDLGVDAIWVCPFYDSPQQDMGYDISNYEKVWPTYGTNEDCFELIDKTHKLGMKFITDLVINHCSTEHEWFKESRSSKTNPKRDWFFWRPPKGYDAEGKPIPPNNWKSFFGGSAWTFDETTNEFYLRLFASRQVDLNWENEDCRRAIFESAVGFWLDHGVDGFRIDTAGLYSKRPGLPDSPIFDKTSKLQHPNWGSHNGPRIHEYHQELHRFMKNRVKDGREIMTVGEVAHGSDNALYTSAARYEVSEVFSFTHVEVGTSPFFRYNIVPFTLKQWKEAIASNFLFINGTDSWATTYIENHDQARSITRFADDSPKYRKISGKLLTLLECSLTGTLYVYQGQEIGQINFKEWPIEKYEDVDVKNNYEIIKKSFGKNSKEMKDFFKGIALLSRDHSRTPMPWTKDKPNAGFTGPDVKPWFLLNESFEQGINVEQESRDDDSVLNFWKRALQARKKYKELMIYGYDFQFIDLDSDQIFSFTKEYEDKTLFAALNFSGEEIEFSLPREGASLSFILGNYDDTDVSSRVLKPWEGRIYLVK
T1 sequence (P53341 whole entry): as above

Structure (SMILES): OC[C@H]1NC[C@H](O)[C@@H](O)[C@@H]1O [1-Deoxynojirimycin]
reversibility of α-glucosidase inhibition (α-glucosidase [1]): reversibly inhibit

IC50 [2]: > 100000 nM
Structure (SMILES): O=c1cc(-c2ccccc2)oc2cc(OCCCCCN3C[C@H](O)[C@@H](O)[C@H](O)[C@H]3CO)cc(O)c12 [compound 4, 5-Hydroxy-2-phenyl-7-((5-((2R,3R,4R,5S)-3,4,5-trihydroxy-2-(hydroxymeth-yl)-piperidin-1-yl)pentyl)oxy)-4H-chromen-4-one]

IC50 [2]: 5560 ± 240 nM
Structure (SMILES): O=c1cc(-c2ccccc2)oc2cc(OCCCCCCCCN3C[C@H](O)[C@@H](O)[C@H](O)[C@H]3CO)cc(O)c12 [compound 5, 5-Hydroxy-2-phenyl-7-((8-((2R,3R,4R,5S)-3,4,5-trihydroxy-2-(hydroxymeth-yl)-piperidin-1-yl)octyl)oxy)-4H-chromen-4-one]
inhibitory effect on α-glucosidase (in words) [2]: superior inhibition effects compared to 1-deoxynojirimycin

IC50 [2]: 510 ± 20 nM
α-glucosidase inhibitory activity, fold higher than 1-deoxynojirimycin ([2]; ratio of IC50 values): up to 16 fold
Ki (α-glucosidase [3]): 210 nM
reversibility of α-glucosidase inhibition (α-glucosidase [3]; 0.0, 0.5, 1.0 μM of compound, varying enzyme concentration): reversible
fluorescence quenching mechanism (α-glucosidase [4]): static fluorescence quenching
Structure (SMILES): O=c1cc(-c2ccccc2)oc2cc(OCCCCCCCCCCCN3C[C@H](O)[C@@H](O)[C@H](O)[C@H]3CO)cc(O)c12 [compound 6, 5-Hydroxy-2-phenyl-7-((11-((2R,3R,4R,5S)-3,4,5-trihydroxy-2-(hydroxymethyl)-piperidin-1-yl)undecyl)oxy)-4H-chromen-4-one]
inhibitory effect on α-glucosidase (in words) [2]: superior inhibition effects compared to 1-deoxynojirimycin
inhibition type (α-glucosidase [3]; Lineweaver–Burk plot): mixed competitive; also recorded: mixed-type inhibitor; also recorded: mixed competition type

Reference: PMC9044198 (RSC Advances, 2021)
